Key:
Mus musculus [1] = species: Mus musculus; assay: animal or person; type: functional; settings: CD-1 Charles River, sc
Mus musculus [2] = assay: Analgesic activity in CD-1 Charles River mouse at 25 mg/kg, sc measured for 15 to 60 mins by tail flick test relative to control; type: functional; settings: route subcutaneous
How it was run: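 Male CD-1 mice, ten per group, were restrained and given an intense light-beam stimulus, and tail-flick latency was recorded. Two baseline readings were taken. Mice were excluded if their readings differed by more than 1 s or if including them would widen the group spread beyond 3 s. A cutoff was set from the baselines. Drug was given sc (vehicle 10 mL/kg), and mice were tested at 15, 30, 45 and 60 min. Responses beyond the cutoff counted as analgesia, reported as percent.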

Mus musculus [3] = assay: Analgesic activity in po dosed CD-1 Charles River mouse assessed as inhibition of phenyl-p-benzoquinine-induced writhing administered 15 to 90 mins prior to phenyl-p-benzoquinine challenge measured after 5 mins; type: functional
Mus musculus [4] = assay: Potency index, ratio of propoxyphene ED50 to compound ED50 for inhibition of phenyl-p-benzoquinine-induced writhing in po dosed CD-1 Charles River mouse; type: functional
How it was run: (§1)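 Writhing ED50s came from male CD-1 mice, ten per dose, tested at peak time after sc or po dosing, with four doses plus a vehicle control (water with Tween 80) in randomized order. Writhes were counted for 10 min, beginning 5 min after 0.125% phenyl-p-benzoquinone. ED50 was estimated by linear regression of percent inhibition, and ratios were formed from these ED50s.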

Mus musculus [5] = assay: Ratio of ED50 for inhibition of phenyl-p-benzoquinine-induced writhing in po dosed CD-1 Charles River mouse to ED50 for inhibition of phenyl-p-benzoquinine-induced writhing in sc dosed CD-1 Charles River mouse; type: functional
How it was run: as §1

Mus musculus [6] = assay: Potency index, ratio of propoxyphene ED50 to compound ED50 for inhibition of phenyl-p-benzoquinine-induced writhing in sc dosed CD-1 Charles River mouse; type: functional
How it was run: as §1

Mus musculus [7] = assay: Analgesic activity in sc dosed CD-1 Charles River mouse measured for 15 to 60 mins by tail flick test relative to control; type: functional
Mus musculus [8] = assay: Analgesic activity in po dosed CD-1 Charles River mouse measured for 15 to 60 mins by tail flick test relative to control; type: functional
[9] = Ratio of ED50 for neurotoxicity in CD-1 Charles River mouse by rotarod test to ED50 for inhibition of phenyl-p-benzoquinine-induced writhing in CD-1 Charles River mouse; type: toxicity, organism-based; settings: CD-1, mouse, in vivo; read-out: Ratio ED50
Mus musculus [10] = assay: Analgesic activity in CD-1 Charles River mouse assessed as inhibition of phenyl-p-benzoquinine-induced writhing at 25 mg/kg, po administered 15 to 90 mins prior to phenyl-p-benzoquinine challenge measured after 5 mins relative to control; type: functional
How it was run: (§2)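 Male CD-1 Charles River mice (18-24 g), five per group, were given the drug 15, 30, 60 and 90 min before an injection of 0.125% phenyl-p-benzoquinone in 5% aqueous ethanol. The vehicle was distilled water with a few drops of Tween 80. Writhes were counted for 10 min, starting 5 min after the injection, with mice held singly in beakers. The read-out was percent inhibition of writhes versus vehicle-treated mice.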

Mus musculus [11] = assay: Analgesic activity in CD-1 Charles River mouse assessed as inhibition of phenyl-p-benzoquinine-induced writhing at 25 mg/kg, sc administered 15 to 90 mins prior to phenyl-p-benzoquinine challenge measured after 5 mins relative to control; type: functional; settings: route subcutaneous
How it was run: as §2

Mus musculus [12] = assay: Analgesic activity in CD-1 Charles River mouse assessed as inhibition of phenyl-p-benzoquinine-induced writhing at 5 mg/kg, po administered 15 to 90 mins prior to phenyl-p-benzoquinine challenge measured after 5 mins relative to control; type: functional
How it was run: as §2

Q: Which ED50 (Mus musculus [1]) does the source give for `CN1CC[C@]23c4c5ccc(O)c4O[C@H]2[C@@H](O)C=C[C@H]3[C@H]1C5.CN1CC[C@]23c4c5ccc(O)c4O[C@H]2[C@@H](O)C=C[C@H]3[C@H]1C5.O=S(=O)(O)O` here?
A: 0.36 mg/kg

Q: Which ED50 (Mus musculus [1]) does the source give for `Br.CN1CCC2(CC1)C(=O)c1ccccc1Oc1ccccc12` here?
A: 5.2 mg/kg

Q: What about the Activity (Mus musculus [2]) of the same compound?
A: 13%

Q: For `Br.CN1CCC2(CC1)C(=O)c1cc(F)ccc1Oc1ccccc12`, which ED50 (Mus musculus [1]) is on record?
A: 1.9 mg/kg

Q: And the ED50 (Mus musculus [3])?
A: 2 mg/kg

Q: And the “Ratio ED50” value (Mus musculus [4])?
A: 10

Q: And the “Ratio ED50” value (Mus musculus [5])?
A: 1

Q: And the Activity (Mus musculus [2])?
A: 30%

Q: What about the “Ratio ED50” value (Mus musculus [6]) of the same compound?
A: 2

Q: For `Br.CN1CCC2(CC1)C(=O)c1cc(Cl)ccc1Oc1ccccc12`, which ED50 (Mus musculus [1]) is on record?
A: 3.5 mg/kg

Q: And the ED50 (Mus musculus [3])?
A: 5.2 mg/kg

Q: And the “Ratio ED50” value (Mus musculus [5])?
A: 1.5

Q: And the ED50 (Mus musculus [7])?
A: 13.2 mg/kg

Q: For `Br.O=C1c2ccccc2Oc2ccccc2C12CCNCC2`, which ED50 (Mus musculus [1]) is on record?
A: 1.7 mg/kg

Q: And the ED50 (Mus musculus [3])?
A: 7.5 mg/kg

Q: What about the “Ratio ED50” value (Mus musculus [5]) of the same compound?
A: 4.5

Q: What about the Activity (Mus musculus [2]) of the same compound?
A: 60%

Q: Which results are given for `Cl.O=C1c2cc(F)ccc2Oc2ccccc2C12CCNCC2`?
A: ED50 (Mus musculus [1]): 1.6 mg/kg; ED50 (Mus musculus [3]): 2.2 mg/kg; Ratio ED50 (Mus musculus [4]): 10; Ratio ED50 (Mus musculus [5]): 1; Activity (Mus musculus [2]): 75%; ED50 (Mus musculus [8]): 51.4 mg/kg; selectivity ratio [9]: 17.6; Ratio ED50 (Mus musculus [6]): 2

Q: Which ED50 (Mus musculus [1]) does the source give for `Br.O=C1c2cc(Cl)ccc2Oc2ccccc2C12CCNCC2` here?
A: 3.7 mg/kg

Q: And the ED50 (Mus musculus [3])?
A: 7.7 mg/kg

Q: What about the “Ratio ED50” value (Mus musculus [5]) of the same compound?
A: 2

Q: What about the ED50 (Mus musculus [7]) of the same compound?
A: 12 mg/kg

Q: With `Br.O=C1c2ccccc2Oc2ccccc2C12CCN(CC1CC1)CC2` as the compound, how does the ED50 (Mus musculus [1]) read?
A: 6 mg/kg

Q: And the inhibition in vivo at 25 mg/kg (Mus musculus [10])?
A: 59%

Q: With `Br.O=C1c2cc(Cl)ccc2Oc2ccccc2C12CCN(CC1CC1)CC2` as the compound, how does the Activity (Mus musculus [2]) read?
A: 0%

Q: And the inhibition in vivo at 25 mg/kg (Mus musculus [11])?
A: 31%

Q: With `Br.O=C1c2ccccc2Oc2ccccc2C12CCN(CCc1ccccc1)CC2` as the compound, how does the ED50 (Mus musculus [1]) read?
A: 21 mg/kg

Q: And the Activity (Mus musculus [2])?
A: 40%

Q: With `O=C1c2cc(Cl)ccc2Oc2ccccc2C12CCN(CCc1ccccc1)CC2` as the compound, how does the Activity (Mus musculus [2]) read?
A: 0%

Q: And the inhibition in vivo at 25 mg/kg (Mus musculus [11])?
A: 30%

Q: What does the source list for `Br.C#CCN1CCC2(CC1)C(=O)c1ccccc1Oc1ccccc12`?
A: Activity (Mus musculus [2]): 20%; inhibition in vivo at 25 mg/kg (Mus musculus [11]): 57%

Q: For `C#CCN1CCC2(CC1)C(=O)c1cc(Cl)ccc1Oc1ccccc12`, which Activity (Mus musculus [2]) is on record?
A: 10%

Q: What about the inhibition in vivo at 25 mg/kg (Mus musculus [11]) of the same compound?
A: 32%

Q: With `Br.O=C1c2ccccc2Oc2ccccc2C12CCN(CCO)CC2` as the compound, how does the ED50 (Mus musculus [1]) read?
A: 2.8 mg/kg

Q: And the Activity (Mus musculus [2])?
A: 40%

Q: What does the source list for `Br.O=C1c2cc(Cl)ccc2Oc2ccccc2C12CCN(CCO)CC2`?
A: ED50 (Mus musculus [1]): 7 mg/kg; Activity (Mus musculus [2]): 30%

Q: Which results are given for `Br.O=C(CCCN1CCC2(CC1)C(=O)c1ccccc1Oc1ccccc12)c1ccc(F)cc1`?
A: inhibition in vivo at 5 mg/kg (Mus musculus [12]): 67%; Activity (Mus musculus [2]): 60%

Q: With `Br.O=C(CCCN1CCC2(CC1)C(=O)c1cc(Cl)ccc1Oc1ccccc12)c1ccc(F)cc1` as the compound, how does the Activity (Mus musculus [2]) read?
A: 20%

Q: And the inhibition in vivo at 25 mg/kg (Mus musculus [11])?
A: 49%

Q: With `Br.O=C1c2ccccc2Oc2ccccc2C12CCN(CCCOc1ccccc1)CC2` as the compound, how does the Activity (Mus musculus [2]) read?
A: 20%

Q: What about the inhibition in vivo at 25 mg/kg (Mus musculus [11]) of the same compound?
A: 55%

Q: With `O=C1c2cc(Cl)ccc2Oc2ccccc2C12CCN(CCCOc1ccccc1)CC2` as the compound, how does the Activity (Mus musculus [2]) read?
A: 0%

Q: What about the inhibition in vivo at 25 mg/kg (Mus musculus [11]) of the same compound?
A: 54%

Q: For `CC(C)=CCN1CCC2(CC1)C(=O)c1cc(Cl)ccc1Oc1ccccc12`, which inhibition in vivo at 25 mg/kg (Mus musculus [11]) is on record?
A: 42%

Q: What does the source list for `Br.C=CCN1CCC2(CC1)C(=O)c1cc(Cl)ccc1Oc1ccccc12`?
A: Activity (Mus musculus [2]): 10%; inhibition in vivo at 25 mg/kg (Mus musculus [11]): 37%

Q: With `Br.CCN1CCC2(CC1)C(=O)c1cc(Cl)ccc1Oc1ccccc12` as the compound, how does the Activity (Mus musculus [2]) read?
A: 0%

Q: What about the inhibition in vivo at 25 mg/kg (Mus musculus [11]) of the same compound?
A: 67%

Q: Which Activity (Mus musculus [2]) does the source give for `Br.CCCN1CCC2(CC1)C(=O)c1cc(Cl)ccc1Oc1ccccc12` here?
A: 10%

Q: What about the inhibition in vivo at 25 mg/kg (Mus musculus [11]) of the same compound?
A: 22%

Q: For `CC(C)=CCN1CC[C@]2(C)c3cc(O)ccc3C[C@H]1[C@H]2C` [(+)-PENTAZOCINE], which ED50 (Mus musculus [1]) is on record?
A: 2.4 mg/kg

Q: With `CCC(=O)O[C@](Cc1ccccc1)(c1ccccc1)[C@H](C)CN(C)C` [PROPOXYPHENE] as the compound, how does the ED50 (Mus musculus [1]) read?
A: 3.9 mg/kg

Q: What about the ED50 (Mus musculus [3]) of the same compound?
A: 24.6 mg/kg

Q: And the “Ratio ED50” value (Mus musculus [5])?
A: 6.3
